≈ marks a conversion by molar mass, not a printed value. Like-named read-outs stand apart in the source and are kept apart here.
Key:
[1] = molecular target: T1, PF12 bc1 complex (PF11 changes plus Y279S) (Saccharomyces cerevisiae, UniProt P00163, C133V/C134L/F296L/H141Y/I299L/L275F/M295V/R283K/V135P/Y136W/Y279S); conditions: cited from earlier work
[2] = Cytotoxicity assay; type: cell-based, Human; conditions: human, HepG2 cells
How it was run: (§1)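 HepG2 cells in DMEM with 10% FBS and penicillin-streptomycin, seeded at 6,000/well and attached overnight at 37 °C, 5% CO₂. Test compound in DMSO diluted into medium and added; 24 h incubation. CCK-8 added for 2–4 h, then absorbance read at 450 nm. CC50 (reported as EC50) from nonlinear logistic regression. SI is CC50 over 3D7 EC50.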

[3] = molecular target: T2, wildtype yeast bc1 complex (Saccharomyces cerevisiae, UniProt P00163); conditions: at 1 μmol/L; cited from earlier work
[4] = test system: 3D7 strain of P. falciparum; assay: Parasites growth inhibition assay; type: cell-based; conditions: Plasmodium falciparum
How it was run: (§2)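 P. falciparum grown in type O human red cells in RPMI 1640 with Albumax I, hypoxanthine, bicarbonate, 15 mmol/L HEPES and gentamycin, under 5% O₂/5% CO₂/90% N₂. Synchronised with alanine/HEPES or 5% sorbitol. Mid-ring parasites (0.5% parasitemia, 2% hematocrit) exposed to serially diluted test compound in triplicate for 72 h at 37 °C.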

[5] = Measurement of solubility; type: physicochemical; conditions: thermodynamic from solid
How it was run: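 Solid added to solvent to supersaturation and shaken 24 h at room temperature, then centrifuged and filtered. Aqueous supernatants were quantified by reversed-phase HPLC against a standard curve prepared in methanol. For organic solvents, the dissolved solid was weighed after removing solvent under reduced pressure.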

[6] = test system: wildtype (WT) D10 parasites; assay: Parasites growth inhibition assay, wildtype D10 strain; type: cell-based; conditions: Plasmodium falciparum
How it was run: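 Wildtype D10 or yDHOD-transgenic D10 parasites were challenged with test compound with or without 50 nmol/L proguanil. Growth inhibition used SYBR Green I: mid-ring cultures at 0.5% parasitemia and 2% hematocrit, in triplicate, for 72 h at 37 °C under 5% O₂/5% CO₂. Plates were freeze-thawed and lysed with SYBR Green I buffer, and fluorescence read at 485/538 nm. EC50 by nonlinear regression.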

[7] = test system: HepG2 cells; assay: Cytotoxicity assay; type: cell-based, Human; conditions: CC50 / EC50 on 3D7
How it was run: as §1

[8] = test system: P. falciparum strain GB4; assay: Parasites growth inhibition assay, strain GB4; type: cell-based; conditions: Plasmodium falciparum
How it was run: as §2

[9] = test system: P. falciparum strain PC26; assay: Parasites growth inhibition assay, strain PC26; type: cell-based; conditions: Plasmodium falciparum
How it was run: as §2

[10] = test system: P. falciparum strain 803; assay: Parasites growth inhibition assay, strain 803; type: cell-based; conditions: Plasmodium falciparum
How it was run: as §2

[11] = test system: P. falciparum strain C2A; assay: Parasites growth inhibition assay, strain C2A; type: cell-based; conditions: Plasmodium falciparum
How it was run: as §2

[12] = test system: P. falciparum strain Dd2; assay: Parasites growth inhibition assay, strain Dd2; type: cell-based; conditions: Plasmodium falciparum
How it was run: as §2

[13] = test system: P. falciparum strain Fab9; assay: Parasites growth inhibition assay, strain Fab9; type: cell-based; conditions: Plasmodium falciparum
How it was run: as §2

[14] = test system: P. falciparum strain CP286; assay: Parasites growth inhibition assay, strain CP286; type: cell-based; conditions: Plasmodium falciparum
How it was run: as §2

[15] = molecular target: T1, PF12 bc1 complex (PF11 changes plus Y279S); assay: Decylubiquinol-cytochrome c reductase activity, yeast bc1 mutant PF12; type: biochemical
[16] = molecular target: T2, wildtype yeast bc1 complex; assay: Decylubiquinol-cytochrome c reductase activity, wildtype yeast bc1; type: biochemical; conditions: at 10 μmol/L, data not shown
How it was run: (§3)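 Yeast cytochrome b mutants carry P. falciparum-like substitutions and are otherwise isogenic. Mitochondria from mid-log YPGal cultures were made via zymolyase protoplasts, osmotic shock and differential centrifugation; bc1 content came from dithionite-reduced spectra. Assay at room temperature: 20 µmol/L cytochrome c in 10 mmol/L potassium phosphate pH 7, 0.01% lauryl-maltoside, 1 mmol/L KCN. bc1 was 6 nmol/L (wildtype) or 20 nmol/L (mutants), started with 40 µmol/L decylubiquinol.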

[17] = molecular target: T3, Pfbc1 (Plasmodium falciparum, UniProt Q02768); assay: Decylubiquinol-cytochrome c reductase activity of Pfbc1; type: biochemical, P. falciparum
T3 sequence (Q02768 1-376): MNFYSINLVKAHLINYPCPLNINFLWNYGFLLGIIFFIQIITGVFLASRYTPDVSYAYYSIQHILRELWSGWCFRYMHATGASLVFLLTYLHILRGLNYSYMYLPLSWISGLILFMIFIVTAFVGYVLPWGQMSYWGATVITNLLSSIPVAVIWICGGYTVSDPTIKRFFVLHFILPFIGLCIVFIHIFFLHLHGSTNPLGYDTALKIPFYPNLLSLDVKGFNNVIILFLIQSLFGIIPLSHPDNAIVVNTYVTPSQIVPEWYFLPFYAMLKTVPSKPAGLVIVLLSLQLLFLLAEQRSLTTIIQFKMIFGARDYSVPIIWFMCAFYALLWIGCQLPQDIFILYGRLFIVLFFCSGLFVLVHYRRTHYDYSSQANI

[18] = molecular target: T4, PfNDH2 (Plasmodium falciparum, UniProt Q8I302); assay: Enzymatic activity assay of PfNDH2; type: biochemical, P. falciparum
T4 sequence (Q8I302 1-533): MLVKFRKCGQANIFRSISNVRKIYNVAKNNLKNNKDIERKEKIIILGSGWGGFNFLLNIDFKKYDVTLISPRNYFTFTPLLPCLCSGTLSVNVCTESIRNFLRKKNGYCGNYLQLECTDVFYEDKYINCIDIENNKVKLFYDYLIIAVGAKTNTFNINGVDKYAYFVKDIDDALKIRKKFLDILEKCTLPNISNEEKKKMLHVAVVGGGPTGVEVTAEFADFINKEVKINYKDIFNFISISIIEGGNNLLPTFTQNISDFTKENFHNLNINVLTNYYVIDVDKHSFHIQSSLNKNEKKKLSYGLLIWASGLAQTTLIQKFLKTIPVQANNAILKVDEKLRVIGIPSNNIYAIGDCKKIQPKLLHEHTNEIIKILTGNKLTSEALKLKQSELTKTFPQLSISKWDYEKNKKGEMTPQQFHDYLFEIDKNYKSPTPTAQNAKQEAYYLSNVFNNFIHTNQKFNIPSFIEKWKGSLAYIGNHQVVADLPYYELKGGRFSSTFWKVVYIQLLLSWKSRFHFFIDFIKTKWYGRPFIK
How it was run: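 Reaction started with enzyme; NADH decrease followed continuously at 340 nm (ε 6220 L/(mol·cm)); IC50 by nonlinear regression. Kinetics varied UQ₁ (5–100 µmol/L) or NADH (10–600 µmol/L) at several inhibitor concentrations; Lineweaver–Burk analysis.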

[19] = test system: Plasmodium yoelii-infected mouse models; assay: In vivo efficacy study on P. yoelii-infected mice; conditions: once a day for 4 days
How it was run: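 Female BALB/c mice (25 g, 6–8 weeks), specific pathogen-free, five per group. Infected intraperitoneally with about 1×10⁶ P. yoelii-infected red cells on Day 0, then randomised. Test compound in aqueous 5% DMSO / 18% PEGylated castor oil given intraperitoneally once daily for 4 days from Day 1. Chloroquine and DMSO groups included. Parasitemia by Giemsa-stained smear microscopy; survival followed, with CO₂ euthanasia at distress. Mean ± SD, n = 5.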

[20] = molecular target: PF11 bc1 complex with P. falciparum-like modifications in the Qo-site (Saccharomyces cerevisiae, UniProt P00163, C133V/C134L/F296L/H141Y/I299L/L275F/M295V/R283K/V135P/Y136W); assay: Decylubiquinol-cytochrome c reductase activity, yeast bc1 mutant PF11; type: biochemical
How it was run: as §3

[21] = molecular target: PFQi4 bc1 complex with P. falciparum-like modifications in the Qi-site (Saccharomyces cerevisiae, UniProt P00163, A191L/F225L/I17L/I195F/I226L/L198I/L40F/M221F/Q22C/S20Y/S34F/V41F/Y16H); assay: Decylubiquinol-cytochrome c reductase activity, yeast bc1 mutant PFQi4; type: biochemical
How it was run: as §3

[22] = test system: various P. falciparum strains; assay: Parasites growth inhibition on the panel of various P. falciparum strains; type: cell-based, Plasmodium falciparum; conditions: all strains of Table 2
How it was run: as §2

[23] = 0.01 mol/L HCl, pH 2, simulated gastric fluid
[24] = dichloromethane, organic solvent or mixture
[25] = methanol, organic solvent or mixture

| Compound | CC50 at 24 h [2] [nM] | EC50 [4] [nM] | solubility at 24 h [5, 23] [mM] | solubility at 24 h [5, 24] [mM] | solubility at 24 h [5, 25] [mM] | solubility at 24 h ([5]; water) [mM] | EC50 [6] [nM] | SI (selectivity index) [7] | EC50 [8] [nM] | EC50 [9] [nM] | EC50 [10] [nM] | EC50 [11] [nM] | EC50 [12] [nM] | EC50 [13] [nM] | EC50 [14] [nM] | also measured |
| --- | --- | --- | --- | --- | --- | --- | --- | --- | --- | --- | --- | --- | --- | --- | --- | --- |
| O=C1C(O)=C([C@H]2CC[C@H](c3ccc(Cl)cc3)CC2)C(=O)c2ccccc21 [Atovaquone, atovaquone, reference compound] | > 10000 | 0.45 | 0.0006 (≈ 0.22 µg/mL) | 29 (≈ 10600 µg/mL) | 29 (≈ 10600 µg/mL) | 0.0007 (≈ 0.257 µg/mL) | – | – | – | – | – | – | – | – | – | Increase of mid-point inhibitory concentration PF12 compared to PF11 [1]: > 100 fold; Inhibition of wildtype yeast bc1 complex [3]: fully inhibited |
| Cc1c(-c2ccc(Cc3ccc(OC(F)(F)F)cc3)c(CN(C)C)c2)[nH]c2cccc(F)c2c1=O [Compound 24] | > 10000 | 2.09 | 0.496 (≈ 240 µg/mL) | 19 (≈ 9210 µg/mL) | 110 (≈ 53300 µg/mL) | 0.04 (≈ 19.4 µg/mL) | 3.23 | >4785 | 1.02 | 3.17 | 9.3 | 1.44 | 2.05 | 6.01 | 4.56 | – |
| Cc1c(-c2ccc(Cc3ccc(OC(F)(F)F)cc3)c(CN3CCCC3)c2)[nH]c2cccc(F)c2c1=O [Compound 25] | > 10000 | 2.89 | 0.45 (≈ 230 µg/mL) | 30 (≈ 15300 µg/mL) | 37 (≈ 18900 µg/mL) | 0.0163 (≈ 8.32 µg/mL) | 2.32 | >3460 | 1.41 | 3.3 | 9.81 | 7.01 | 2.18 | 5.33 | 4.81 | – |
| CCCCCN(C)Cc1cc(-c2[nH]c3cccc(F)c3c(=O)c2C)ccc1Cc1ccc(OC(F)(F)F)cc1 [Compound 30] | > 10000 | 0.61 | 0.337 (≈ 182 µg/mL) | 370 (≈ 200000 µg/mL) | 34 (≈ 18400 µg/mL) | 0.0064 (≈ 3.46 µg/mL) | – | >16,393 | – | – | – | – | – | – | – | – |
| CCCCCCCN(C)Cc1cc(-c2[nH]c3cccc(F)c3c(=O)c2C)ccc1Cc1ccc(OC(F)(F)F)cc1 [Compound 31] | > 10000 | 0.3 | 0.0194 (≈ 11 µg/mL) | 420 (≈ 239000 µg/mL) | 32 (≈ 18200 µg/mL) | 0.002 (≈ 1.14 µg/mL) | – | >33,333 | – | – | – | – | – | – | – | – |
| CCCN(C)Cc1cc(-c2[nH]c3cccc(F)c3c(=O)c2C)ccc1Cc1ccc(OC(F)(F)F)cc1 [RYL-581] | > 10000 | 0.056 | 0.428 (≈ 219 µg/mL) | 64 (≈ 32800 µg/mL) | 37 (≈ 19000 µg/mL) | 0.0136 (≈ 6.97 µg/mL) | 0.7 | >178,571 | 0.23 | 0.31 | 0.96 | 0.29 | 0.44 | 0.27 | – | IC50 [15]: ~1000 nM; Increase of mid-point inhibitory concentration PF12 compared to PF11 [15]: three-fold; Inhibition of wildtype yeast bc1 complex [16]: only slight inhibition; IC50 [17]: 0.51 nM; Potency on PfNDH2 decreased as compared to RYL-552 [18]: 11 fold; IC50 ([18]; IC50 PfNDH2, 200 μmol/L NADH, 100 μmol/L UQ1): 42.2 nM; Type of inhibition of PfNDH2 (Lineweaver–Burk) ([18]; substrates Q (UQ1) and NADH varied): non-competitive; Day by which parasites were completely cleared ([19]; 3 mg/kg/d intraperitoneal): ≤ 22 days; Final survival rate ([19]; 3 mg/kg/d intraperitoneal, 5 mice): 80%; Day by which all mice were cured ([19]; 10 mg/kg/d intraperitoneal): ≤ 16 days; Survival rate ([19]; 10 mg/kg/d intraperitoneal, 5 mice): 100%; IC50 [20]: ~300 nM; IC50 [21]: ~10000 nM; Resistance of PFQi4 bc1 complex compared to wild type [21]: increased reactivity; EC50 values on various strains, in words [22]: sub-nanomolar |

Reference: article PMC8463279 (Acta Pharmaceutica Sinica. B, 2021)
